Experimental data as given in ChEMBL document CHEMBL2390929, “New nitric oxide donating 1,2,4-triazole/oxime hybrids: synthesis, investigation of anti-inflammatory, ulceroginic liability and antiproliferative activities” (Bioorg Med Chem, 2013).

How the values were obtained:
MCF7 = test: Cytotoxicity against human MCF7 cells assessed as cell growth at 10^-5 M after 48 hrs by SRB assay; assay type: functional; conditions: MCF7, 48 h, read-out: Activity
Summary of the method: (§1)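 NCI 60-cell-line primary one-dose screen across nine tumour subpanels. Compound added at a single concentration of 10^-5 M and cultures incubated 48 h. Endpoint was sulforhodamine B protein staining read spectrophotometrically, with growth expressed as percent of untreated control cells.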

SN12C = test: Cytotoxicity against human SN12C cells assessed as cell growth at 10^-5 M after 48 hrs by SRB assay; assay type: functional; conditions: read-out: Activity
Summary of the method: (§2)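 NCI-60 one-dose screen across nine tumour subpanels. Each agent added once at 10^-5 M, cultures incubated 48 h. Endpoint is sulforhodamine B protein staining read spectrophotometrically. Output is percent growth of treated cells relative to untreated controls.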

RXF 393 = test: Cytotoxicity against human RXF393 cells assessed as cell growth at 10^-5 M after 48 hrs by SRB assay; assay type: functional; conditions: RXF 393, 48 h, read-out: Activity; summary of the method: as §1
NCI/ADR-RES = test: Cytotoxicity against human NCI/ADR-RES cells assessed as cell growth at 10^-5 M after 48 hrs by SRB assay; assay type: functional; conditions: read-out: Activity; summary of the method: as §1
OVCAR-4 = test: Cytotoxicity against human OVCAR4 cells assessed as cell growth at 10^-5 M after 48 hrs by SRB assay; assay type: functional; conditions: OVCAR-4, 48 h, read-out: Activity; summary of the method: as §1
OVCAR-5 = test: Cytotoxicity against human OVCAR5 cells assessed as cell growth at 10^-5 M after 48 hrs by SRB assay; assay type: functional; conditions: OVCAR-5, 48 h, read-out: Activity; summary of the method: as §1
IGROV-1 = test: Cytotoxicity against human IGROV1 cells assessed as cell growth at 10^-5 M after 48 hrs by SRB assay; assay type: functional; conditions: IGROV-1, 48 h, read-out: Activity; summary of the method: as §1
SK-MEL-5 = test: Cytotoxicity against human SK-MEL-5 cells assessed as cell growth at 10^-5 M after 48 hrs by SRB assay; assay type: functional; conditions: SK-MEL-5, 48 h, read-out: Activity; summary of the method: as §2
SK-MEL-28 = test: Cytotoxicity against human SK-MEL-28 cells assessed as cell growth at 10^-5 M after 48 hrs by SRB assay; assay type: functional; conditions: SK-MEL-28, 48 h, read-out: Activity; summary of the method: as §2
Malme-3M = test: Cytotoxicity against human MALME-3M cells assessed as cell growth at 10^-5 M after 48 hrs by SRB assay; assay type: functional; conditions: read-out: Activity; summary of the method: as §1
SNB-75 = test: Cytotoxicity against human SNB75 cells assessed as cell growth at 10^-5 M after 48 hrs by SRB assay; assay type: functional; conditions: SNB-75, 48 h, read-out: Activity; summary of the method: as §2
SF-539 = test: Cytotoxicity against human SF539 cells assessed as cell growth at 10^-5 M after 48 hrs by SRB assay; assay type: functional; conditions: SF-539, 48 h, read-out: Activity; summary of the method: as §1
SF-268 = test: Cytotoxicity against human SF268 cells assessed as cell growth at 10^-5 M after 48 hrs by SRB assay; assay type: functional; conditions: SF-268, 48 h, read-out: Activity; summary of the method: as §1
SW-620 = test: Cytotoxicity against human SW620 cells assessed as cell growth at 10^-5 M after 48 hrs by SRB assay; assay type: functional; conditions: SW-620, 48 h, read-out: Activity; summary of the method: as §2
KM12 = test: Cytotoxicity against human KM12 cells assessed as cell growth at 10^-5 M after 48 hrs by SRB assay; assay type: functional; conditions: KM12, 48 h, read-out: Activity; summary of the method: as §1
HT-29 = test: Cytotoxicity against human HT-29 cells assessed as cell growth at 10^-5 M after 48 hrs by SRB assay; assay type: functional; conditions: HT-29, 48 h, read-out: Activity; summary of the method: as §1
COLO 205 = test: Cytotoxicity against human COLO205 cells assessed as cell growth at 10^-5 M after 48 hrs by SRB assay; assay type: functional; conditions: COLO 205, 48 h, read-out: Activity; summary of the method: as §1
HCC 2998 = test: Cytotoxicity against human HCC2998 cells assessed as cell growth at 10^-5 M after 48 hrs by SRB assay; assay type: functional; conditions: HCC 2998, 48 h, read-out: Activity; summary of the method: as §1
NCI-H522 = test: Cytotoxicity against human NCI-H522 cells assessed as cell growth at 10^-5 M after 48 hrs by SRB assay; assay type: functional; conditions: NCI-H522, 48 h, read-out: Activity; summary of the method: as §1
NCI-H460 = test: Cytotoxicity against human NCI-H460 cells assessed as cell growth at 10^-5 M after 48 hrs by SRB assay; assay type: functional; conditions: NCI-H460, 48 h, read-out: Activity; summary of the method: as §1
HOP-62 = test: Cytotoxicity against human HOP62 cells assessed as cell growth at 10^-5 M after 48 hrs by SRB assay; assay type: functional; conditions: HOP-62, 48 h, read-out: Activity; summary of the method: as §1
[1] = Cytotoxicity against human EKVX cells assessed as cell growth at 10^-5 M after 48 hrs by SRB assay; assay type: functional; conditions: read-out: Activity; summary of the method: as §1
K562 = test: Cytotoxicity against human K562 cells assessed as cell growth at 10^-5 M after 48 hrs by SRB assay; assay type: functional; conditions: K562, 48 h, read-out: Activity; summary of the method: as §1
HL-60(TB) = test: Cytotoxicity against human HL-60(TB) cells assessed as cell growth at 10^-5 M after 48 hrs by SRB assay; assay type: functional; conditions: HL-60, 48 h, read-out: Activity
Summary of the method: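 NCI 60-cell-line one-dose screen: compound added to cultures at a single concentration of 10^-5 M, incubated 48 h. End point by sulforhodamine B protein staining, read spectrophotometrically. Value is percent growth of treated cells relative to untreated control cells.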

CCRF-CEM = test: Cytotoxicity against human CCRF-CEM cells assessed as cell growth at 10^-5 M after 48 hrs by SRB assay; assay type: functional; conditions: read-out: Activity; summary of the method: as §1
Rattus norvegicus [2] = test: Antiinflammatory activity in albino rat assessed as inhibition of carrageenan-induced paw edema at 0.28 mmol/kg, po after 5 hrs relative to control; assay type: functional
Summary of the method: (§3)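 Adult male albino rats (120–140 g), four per group, fasted 24 h with water allowed. Test agent suspended in 0.5% w/v aqueous CMC and given orally at 0.28 mmol/kg; controls received CMC alone. After 30 min, 0.1 mL fresh 1% carrageenan in saline was injected subplantar into the right hind paw and saline into the left. Paw thickness was measured by Vernier caliper; % inhibition = [(VR−VL)control − (VR−VL)treated]/(VR−VL)control ×100. Mean ± SEM, one-way ANOVA.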

Rattus norvegicus [3] = test: Antiinflammatory activity in albino rat assessed as inhibition of carrageenan-induced paw edema at 0.28 mmol/kg, po after 2 hrs relative to control; assay type: functional; summary of the method: as §3
[4] = Induction of nitric oxide release in phosphate buffer at pH 7.4 at 0.1 mM after 3 hrs by Griess method in presence of 0.5 mM of N-acetylcysteine; assay type: physicochemical; conditions: pH 7.4, 3 h, 100 µM
Summary of the method: (§4)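 Compound in DMF diluted to final 10^-4 M in 1:1 50 mM phosphate buffer pH 7.4/MeOH with 5×10^-4 M N-acetylcysteine, 37 °C. Aliquot mixed with Griess reagent, 10 min at room temperature, A546 read. Nitrite quantified against sodium nitrite standards (10–80 nmol/mL); NO expressed as mol/mol. n = 4 reaction mixtures per compound.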

[5] = Induction of nitric oxide release in phosphate buffer at pH 7.4 at 0.1 mM after 1 hr by Griess method in presence of 0.5 mM of N-acetylcysteine; assay type: physicochemical; conditions: pH 7.4, 1 h, 100 µM; summary of the method: as §4

Structure (SMILES) | growth at 10 µM (MCF7) | growth at 10 µM (SN12C) | growth at 10 µM (RXF 393) | growth at 10 µM (NCI/ADR-RES) | growth at 10 µM (OVCAR-4) | growth at 10 µM (OVCAR-5) | growth at 10 µM (IGROV-1) | growth at 10 µM (SK-MEL-5) | growth at 10 µM (SK-MEL-28) | growth at 10 µM (Malme-3M) | growth at 10 µM (SNB-75) | growth at 10 µM (SF-539) | growth at 10 µM (SF-268) | growth at 10 µM (SW-620) | growth at 10 µM (KM12) | growth at 10 µM (HT-29) | growth at 10 µM (COLO 205) | growth at 10 µM (HCC 2998) | growth at 10 µM (NCI-H522) | growth at 10 µM (NCI-H460) | further results
CCn1c(SC/C(=N/O)c2ccccc2)nnc1-c1ccc(OC)c(OC)c1 | 118% | 99.5% | 114% | 103% | 97.5% | 107% | 106% | 96.3% | 103% | 94.8% | 90.3% | 100% | 101% | 106% | 100% | 100% | 93.5% | 104% | 89.4% | 105% | growth at 10 µM (HOP-62): 85.9%; growth at 10 µM [1]: 102%; growth at 10 µM (K562): 93.4%; growth at 10 µM (HL-60(TB)): 95.8%; growth at 10 µM (CCRF-CEM): 98%; inhibition in vivo at 280 µmol/kg (Rattus norvegicus [2]): 71%; inhibition in vivo at 280 µmol/kg (Rattus norvegicus [3]): 67%; Activity [4]: 0.2 mol/mol; Activity [5]: 0.06 mol/mol
O/N=C(/CSc1nnc(-c2ccccc2)n1-c1ccccc1)c1ccccc1 | 129% | 99.7% | 108% | 100% | 86.6% | 125% | 108% | 89.2% | 118% | 100% | 115% | 120% | 104% | 98.8% | 97.5% | 91.6% | 107% | 121% | 98.5% | 97.3% | growth at 10 µM (HOP-62): 109%; growth at 10 µM [1]: 95.4%; growth at 10 µM (K562): 74.6%; growth at 10 µM (HL-60(TB)): 92.2%; growth at 10 µM (CCRF-CEM): 91%; inhibition in vivo at 280 µmol/kg (Rattus norvegicus [2]): 75%; inhibition in vivo at 280 µmol/kg (Rattus norvegicus [3]): 63%; Activity [4]: 0.12 mol/mol; Activity [5]: 0.06 mol/mol
COc1ccc(-c2nnc(SC/C(=N/O)c3ccccc3)n2-c2ccccc2)cc1 | 104% | 97.9% | 108% | 97.9% | 86.4% | 109% | 101% | 93.9% | 117% | 96.5% | 103% | 107% | 117% | 114% | 112% | 95.1% | 116% | 112% | 81.6% | 106% | growth at 10 µM (HOP-62): 111%; growth at 10 µM [1]: 102%; growth at 10 µM (K562): 82.1%; growth at 10 µM (HL-60(TB)): 95.9%; growth at 10 µM (CCRF-CEM): 83.5%; inhibition in vivo at 280 µmol/kg (Rattus norvegicus [2]): 73%; inhibition in vivo at 280 µmol/kg (Rattus norvegicus [3]): 63%; Activity [4]: 0.09 mol/mol; Activity [5]: 0.08 mol/mol
